HUVEC inhibit = inhibitors of HUVEC proliferation, primary screen, cell-based, 384-well; CellTiter-Glo luminescence, 72 h; hits give low values; viability, % at 10 µM (by protocol); 1.1% of 86,000 active; AID 648, 2007;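 active = viability at or below 30%; inactive = viability above 30%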;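 also: 100% = median luminescence of DMSO-only cell control wells on each plate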
Jurkat viability = cytotoxicity toward Jurkat T cells, primary screen, cytotoxicity control, cell-based, Jurkat E6.1, 60K MLSMR library; AID 463, 2006; inhibition, % at 4 µM; 1.2% of 56,000 active; Jurkat E6.1 viability, ATP luminescence, 48 h;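 active = inhibition above the mean inhibition of all tested compounds plus 3 SD, cut at about 28% in these data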
H69AR growth 86K = proliferation blockers of H69AR lung cancer cells, primary screen, cell-based, human, 86K library. H69AR lung tumor viability, ATP luminescence, 72 h; hits give low values. viability, % at 10 µM. 6% of 85,000 active. AID 598, 2007;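 active = viability at or below 40%; inactive = viability above 40%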;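 also: multidrug resistant small cell line overexpressing MRP-1 efflux transporter; 100% = mean luminescence of untreated control wells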
tolC growth inh = growth inhibitors of E. coli tolC mutant, primary screen, strain BW25113 ΔtolC::kan, 384-well. OD615. growth inhibition, % at 10 µM (by protocol). 2.2% of 65,000 active. AID 573, 2007;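 active = growth inhibition at or above a cutoff equal to the mean over every tested compound plus 3 SD, cut at about 60% in these data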;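 also: growth measured after 20 h incubation at 37 °C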
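signal = optical density read at 615 nm | test system = E. coli ΔtolC::kan strain BW25113 | timing = 20 h compound exposure of bacteria at 37 °C | buffer or medium = LB medium plus 50 µg/mL kanamycin | compound dosing = 10 µM final, single dose | evaluation = % inhibition of E. coli growth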
Lung fibro prol = antiproliferative effect on LL 47 fibroblasts – human, LL 47 cells, CellTiter-Glo luminescence, primary screen | 1.1% of 85,000 active | viability, % at 10 µM | AID 719, 2007 | LL 47 human lung fibroblast viability, ATP luminescence; hits give low values;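 active = viability at or below 50% in the single dose screen; inactive = viability above 50%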;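 also: compound exposure lasted 72 h before the ATP readout; 100% = median luminescence of untreated cell-only wells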
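Times – overnight cell rest, 72 h compound treatment at 37 °C · Test system – human lung fibroblast line LL 47, low passage · Amount – 1,150 cells in each well · Controls – cell-only wells, no compound · Doses – 0.1% DMSO in all compound wells · Measured by – CellTiter-Glo luminescence · Buffer or medium – IMEM plus 15% FBS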
E coli WT exp = growth inhibitors of wild-type E. coli, primary screen, strain BW25113, expanded library, OD600; OD600 absorbance; growth inhibition, % at 100 µM; 0.15% of 98,000 active; AID 710, 2007;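 active = growth inhibition above about 50% at one test dose, limit read from the data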;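 also: growth measured after 20 h incubation at 37 °C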
An asterisk follows results filed as active. Sampled rows, rich in hits. Any-hit rate of the full collection: about 6.4%.

Cc1n[nH]c(C)c1C(=O)CC1(O)C(=O)N(Cc2ccccc2)c2ccc(Br)cc21 (centres undefined) was read as HUVEC inhibit 69, H69AR growth 86K 84, Lung fibro prol 89 and E coli WT exp 2.
For O=C(/C=C/Nc1ccccc1)c1ccccc1 the results were HUVEC inhibit 80, H69AR growth 86K 95, Lung fibro prol 99 and E coli WT exp 3.
For COc1ccc(OCC(O)CNc2ccc(Br)cc2)cc1 (centres undefined) the results were HUVEC inhibit 81, Jurkat viability 4, H69AR growth 86K 102, tolC growth inh 73*, Lung fibro prol 99 and E coli WT exp 31.
O=c1ncn(-c2ccccc2F)c2ncccc12 was read as E coli WT exp 1.
For CCOC(=O)c1c(C)sc2c1N(C(=O)CCl)c1cc(Cl)ccc1S2 the results were HUVEC inhibit 17*, H69AR growth 86K 0.7*, Lung fibro prol 2.6* and E coli WT exp -9.
`CCOc1ccc(NC(=O)CCSc2nnc(C)s2)cc1` gave HUVEC inhibit 102, H69AR growth 86K 96, Lung fibro prol 99 and E coli WT exp 29.
O=C(CSc1nnc2c3c4c(sc3ncn12)CCCC4)NCc1ccco1 was read as HUVEC inhibit 90, Jurkat viability -3, H69AR growth 86K 28*, tolC growth inh -6, Lung fibro prol 102 and E coli WT exp -3.
Screening NC(=O)c1c(NC(=O)c2cc3ccccc3o2)sc2c1CCC2 returned HUVEC inhibit 62, Jurkat viability -6, H69AR growth 86K 24*, tolC growth inh 10, Lung fibro prol 82 and E coli WT exp -18.
Screening Cc1cccc(-c2cc3nc(C)cc(NCCCn4ccnc4)n3n2)c1 returned HUVEC inhibit 72, H69AR growth 86K 62, Lung fibro prol 90 and E coli WT exp 4.
`c1cc2c(cc1-c1cnc3n1CCC3)OCCO2` gave HUVEC inhibit 77, Jurkat viability -2, H69AR growth 86K 52, tolC growth inh 2, Lung fibro prol 77 and E coli WT exp 12.
For CCc1ccccc1N1C(=O)C2CC(C)=C(C)CC2C1=O (centres undefined) the results were HUVEC inhibit 95, Jurkat viability -10, H69AR growth 86K 83, tolC growth inh -3, Lung fibro prol 95 and E coli WT exp 0.
S=c1[nH]nc(-c2cc3c(s2)-c2ccccc2CC3)o1 was read as E coli WT exp 9.
Screening c1ccc(-n2cnc3cc(NCc4cccs4)ccc32)cc1 returned HUVEC inhibit 73, H69AR growth 86K 23*, Lung fibro prol 61 and E coli WT exp -5.
`Cc1ccccc1NC(=O)CCSc1nnnn1-c1ccccc1` gave HUVEC inhibit 92, H69AR growth 86K 100 and Lung fibro prol 93.
For CC(NC(=O)CN1C(=O)NC(Cc2ccccc2)(Cc2ccccc2)C1=O)C12CC3CC(CC(C3)C1)C2 (centres undefined) the results were HUVEC inhibit 74, H69AR growth 86K 6.3*, Lung fibro prol 89 and E coli WT exp -7.
For S=C(Nc1ccc(N2CCOCC2)cc1)Nc1ccc2nc(-c3ccco3)c(-c3ccco3)nc2c1 the results were HUVEC inhibit 54, H69AR growth 86K 33*, Lung fibro prol 113 and E coli WT exp -18.
For Cc1cccc2cc(C(c3nnnn3C3CCCC3)N3CCOCC3)c(=O)[nH]c12 (centres undefined) the results were HUVEC inhibit 97, Jurkat viability 3, H69AR growth 86K 94, tolC growth inh -11, Lung fibro prol 94 and E coli WT exp 0.
`Cc1ccc2c(c1)nnn2C1CCN(S(=O)(=O)c2ccc(C(=O)N(C)C3CCCCC3)cc2)CC1` gave HUVEC inhibit 75, Jurkat viability -2, H69AR growth 86K 32*, tolC growth inh 30, Lung fibro prol 103 and E coli WT exp -12.
`Oc1cccc2ccc(/C=C/c3cccs3)nc12` gave HUVEC inhibit 60, H69AR growth 86K 12*, Lung fibro prol 14* and E coli WT exp 4.
`Cc1cc(NC(=O)CSc2nc3c(sc4ccccc43)c(=O)n2CCc2ccccc2)n[nH]1` gave HUVEC inhibit 101, H69AR growth 86K 90, Lung fibro prol 113 and E coli WT exp -4.
CCc1ccccc1NS(=O)(=O)c1ccc(SC)cc1 was read as HUVEC inhibit 82, Jurkat viability 9, H69AR growth 86K 84, tolC growth inh 73* and E coli WT exp 9.
`CCN(c1ccccc1)c1ncnc2c1cnn2-c1ccccc1` gave HUVEC inhibit 88, Jurkat viability -7, H69AR growth 86K 80, tolC growth inh 100*, Lung fibro prol 106 and E coli WT exp -2.
`O=C(NCC1CCCO1)c1sc(=S)n2c1[nH]c(=O)c1ccc(C(=O)N3CCCCC3)cc12` (centres undefined) gave HUVEC inhibit 73, Jurkat viability 11, H69AR growth 86K 73, tolC growth inh 67*, Lung fibro prol 98 and E coli WT exp -9.
For Cc1cc(OCCOCCNC(C)C)cc(C)c1Cl the results were HUVEC inhibit 81, H69AR growth 86K 28*, Lung fibro prol 90 and E coli WT exp 13.
For Cc1c(N(C)C)nc2ccccc2c1N the results were Jurkat viability 3, tolC growth inh -3 and E coli WT exp -2.
`O=C(O)CCC(=O)Nc1nc(-c2ccccc2)cs1` gave HUVEC inhibit 98, Jurkat viability -4, H69AR growth 86K 82, tolC growth inh -24, Lung fibro prol 95 and E coli WT exp -9.
CCOC(=O)c1nnc(-c2cccs2)nc1Oc1ccc(Cl)cc1 was read as HUVEC inhibit 76, H69AR growth 86K 52, Lung fibro prol 94 and E coli WT exp -16.
O=C(NCC1CCCO1)c1ccc2c(=O)n(CC3CCCO3)c(=S)[nH]c2c1 (centres undefined) was read as HUVEC inhibit 92, H69AR growth 86K 81, Lung fibro prol 98 and E coli WT exp 5.
For CCOC(=O)c1c(NC(=O)c2nn(CC)cc2Br)c(C#N)nn1-c1ccccc1 the results were HUVEC inhibit 81, Jurkat viability 8, H69AR growth 86K 40*, tolC growth inh 10, Lung fibro prol 93 and E coli WT exp -11.
COc1cc(CNc2ccccc2SC)ccc1O was read as HUVEC inhibit 88, Jurkat viability -1, H69AR growth 86K 27*, tolC growth inh -6 and E coli WT exp 14.
`O=C(NNC1=C(C(=O)C(F)(F)F)CCC1)c1cccc(O)c1` gave HUVEC inhibit 86, H69AR growth 86K 77 and Lung fibro prol 81.

Bioassay records from PubChem BioAssay.
